This note sets out measurements from publication PMC7218746 (Biomacromolecules, 2020).

Ends that are not written are not given here.

The test system of data set [1] is Metalloprotease (type IV) collagenase from C. histolyticume. The data set can be described thus: Kinetics of Pep-NC cleavage by collagenase. It counts as in vitro ADME. As to conditions: GPC; for change of molecular weight after incubation with collagenase: collagenase 30 units·mL–1, 24 h. Summed up: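 Polymer at 5 mg·mL–1 in PBS pH 7.4 with 0.9 mM CaCl2 and 0.02% NaN3, held 3 h at 4 °C, then 37 °C. l-Pep-NC incubated with or without type IV collagenase (0.5 units·mL–1); d-Pep-NC with 30 units·mL–1 for 24 h. Timed l-Pep-NC aliquots quenched 1 h with 0.1 M EDTA, dialysed, lyophilised. Mn by GPC (DMF/10 mM LiCl, 65 °C, RI detection, PEG standards).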

The nature of data set [2]: Determination of cloud points of polymers. It counts as physicochemical. The settings on record: in PBS; refers to Table 1.
The nature of the next data set: Dynamic light scattering. In kind it is physicochemical. As to conditions: DLS, 1 mg·mL–1 in PBS pH 7.4, 37 °C, 173° angle; micelles as prepared.
Where [3] appears, read: 37 °C, 5 mg·mL–1 polymer in PBS pH 7.4 with 0.9 mM CaCl2.

“KGPQGIFGQK [D-Pep-NC, (NIPAM-co-HPMA-Cys)-PEG-D-Peptide-PEG-P(NIPAM-co-HPMA-Cys)]”: the “change of molecular weight after incubation with collagenase” value in data set [1] (setting [3]) is listed as “did not change”.

On to “KGPQGIFGQK [Pep-NC, P(NIPAM-co-HPMA-Cys)-PEG-peptide-PEG-P(NIPAM-co-HPMA-Cys)]”, for which, in data set [2], the LCST was approximately 31 °C. For the same sequence, the Z-average diameter in the data set “Dynamic light scattering” came out at 87 ± 1 nm.

Turning to “KGPQGIFGQK [L-Pep-NC, P(NIPAM-co-HPMA-Cys)-PEG-peptide-PEG-P(NIPAM-co-HPMA-Cys)]”, the “change of molecular weight in the absence of the enzyme” value in data set [1] (24 h, 37 °C, PBS pH 7.4) is on record as “No change in the molecular weight”. Further, the “time for cleavage of the peptide block” value in data set [1] (collagenase 0.5 units·mL–1, 37 °C, 5 mg·mL–1 polymer in PBS pH 7.4 with 0.9 mM CaCl2) amounted to 160 min. In addition, in data set [1] (setting [3]), the “change of molecular weight after incubation with collagenase” value is on record as “reduced to half its original molecular weight”.
